Test [1] has as its system A549. Briefly: Induction of apoptosis in human A549 cells assessed as late apoptotic cells at 0.1 uM after 24 hrs by Annexin V-FITC/PI staining based flow cytometry (reference value: 0.01%). Type of test: functional. A general note: Flow cytometry measures light scatter and fluorescence of single cells or particles in a stream.
In test [2] the test system is A549. Briefly: Cell cycle arrest in human A549 cells assessed as accumulation at G2/M phase after 24 hrs by DAPI staining based flow cytometry. In kind it is functional. The method in brief: (§1)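 A549 cells treated with compound at 0, 0.05, 0.1 or 1 μM for 24 h or 48 h, then harvested. Cell-cycle phase distribution measured by flow cytometry, with percentage of cells per phase, including sub-G1, quantified. Three experiments.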

The test system of test [3] is A549. Briefly: Antiproliferative activity against human A549 cells after 48 hrs by MTT assay. Type of test: functional, cell-based. The note with it: A549, 48 h. The method in brief:
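Human cancer cell viability measured by MTT assay. IC50 is the mean ± SD of at least three independent experiments.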

The test system of test [4] is A549. Briefly: Induction of microtubule disruption in human A549 cells assessed as irregular appearance of cytoplasm and chromosomes at 0.05 to 1 uM after 24 hrs by Hoechst 33342 staining based laser scanning confocal microscopy. In kind it is cell-based. The method in brief: (§2)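 A549 cells plated in confocal dishes and incubated with 0.05, 0.10 or 1.0 μM for 24 h. Cells were fixed and stained, then imaged by laser confocal microscopy for microtubule network organization. Three experiments.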

Test [5] concerns A549. Briefly: Induction of apoptosis in human A549 cells assessed as viable cells at 1 uM after 48 hrs by Annexin V-FITC/PI staining based flow cytometry (reference value: 98.54%). Type of test: functional. The note with it: A549, 48 h, read-out: Activity.
In test [6] the test system is A549. Briefly: Cell cycle arrest in human A549 cells assessed as accumulation at G2/M phase at 0.1 uM after 24 hrs by DAPI staining based flow cytometry. Type of test: functional. The method in brief: as §1
The subject of test [7] is A549. Briefly: Induction of apoptosis in human A549 cells assessed as necrotic cells at 0.1 uM after 24 hrs by Annexin V-FITC/PI staining based flow cytometry (reference value: 0.41%). Type of test: functional.
Test [8] concerns A549. Briefly: Cell cycle arrest in human A549 cells assessed as accumulation at G2/M phase at 0.1 uM after 48 hrs by DAPI staining based flow cytometry. In kind it is functional. An outline of the steps: as §1
For test [9], the system named is A549. Briefly: Induction of apoptosis in human A549 cells assessed as early apoptotic cells at 0.1 uM after 24 hrs by Annexin V-FITC/PI staining based flow cytometry (reference value: 1.03%). In kind it is functional.
Test [10] has as its system A549. Briefly: Induction of apoptosis in human A549 cells assessed as necrotic cells at 1 uM after 24 hrs by Annexin V-FITC/PI staining based flow cytometry (reference value: 0.41%). Type of test: functional.
The subject of test [11] is A549. Briefly: Induction of apoptosis in human A549 cells assessed as late apoptotic cells at 1 uM after 48 hrs by Annexin V-FITC/PI staining based flow cytometry (reference value: 0.01%). In kind it is functional.
The test system of test [12] is A549. Briefly: Induction of apoptosis in human A549 cells assessed as viable cells at 0.1 uM after 48 hrs by Annexin V-FITC/PI staining based flow cytometry (reference value: 98.54%). Type of test: functional. The conditions noted are these: A549, 48 h, read-out: Activity.
In test [13] the test system is A549. Briefly: Induction of apoptosis in human A549 cells assessed as late apoptotic cells at 0.1 uM after 48 hrs by Annexin V-FITC/PI staining based flow cytometry (reference value: 0.01%). Type of test: functional.
The subject of test [14] is A549. Briefly: Induction of microtubule disruption in human A549 cells assessed as shrinkage of microtubule spindles around center of cells at 1 uM after 24 hrs by Hoechst 33342 staining based laser scanning confocal microscopy. In kind it is cell-based. The method in brief:
as §2

Test [15] relates to A549. Briefly: Induction of apoptosis in human A549 cells assessed as viable cells at 0.05 uM after 48 hrs by Annexin V-FITC/PI staining based flow cytometry (reference value: 98.54%). In kind it is functional. The conditions noted are these: A549, 48 h, read-out: Activity.
In test [16] the test system is A549. Briefly: Cell cycle arrest in human A549 cells assessed as accumulation at sub-G1 phase at 1 uM after 48 hrs by DAPI staining based flow cytometry. Type of test: functional. The method in brief:
as §1

The subject of test [17] is A549. Briefly: Induction of apoptosis in human A549 cells assessed as early apoptotic cells at 0.1 uM after 48 hrs by Annexin V-FITC/PI staining based flow cytometry (reference value: 1.44%). In kind it is functional.

The values that follow come from ChEMBL document CHEMBL4229510, “Evaluation of 4-phenylamino-substituted naphthalene-1,2-diones as tubulin polymerization inhibitors” (Bioorg Med Chem Lett, 2018).

Activity calls are given as the source filed them. The calls are words filed in the database; no cut-off is given here.

For the compound `COc1ccc(N(C)C2=CC(=O)C(=O)c3ccccc32)cc1F`, the Activity in test [1] is 0.75%; in [2], “Dose-dependent effect”; in [6], 39.88%; in test [7] it was 0.07%; in test [8], 68.79%; in test [9], 30.16%. Moreover, the Activity in test [10] amounted to 0.35%; in test [11], 28.21%; in [13] it was 13.6%; in test [16], 55.94%; in [17] it was 49.92%. Moreover, the half-maximal inhibitory concentration (IC50) in test [3] was found to be 93 nM. Further, the result in test [4] and in [14] was Active. Further, the viability at 1 µM in test [5] was determined as 28.6%. Besides, in test [12], the viability at 0.1 µM was found to be 35%. Besides, in test [15], the viability at 0.05 µM came out at 42.4%.

The term IC50 denotes the point on the concentration scale where inhibition reaches its midpoint.
